In ChEMBL document CHEMBL3745617 (J Med Chem, 2015):
Active and inactive are the calls of the source. The calls are words filed in the database; no cut-off is given here.

Experiments:
[1] = biological target: Hepatocyte growth factor receptor (Homo sapiens) (UniProt P08581); experiment: Inhibition of MET (unknown origin) expressed in BaF3 cells assessed as inhibition of cell proliferation after 72 hrs by CelltiterGlo assay; assay type: cell-based
[2] = biological target: Tyrosine-protein kinase JAK2 (Homo sapiens) (UniProt O60674); experiment: Inhibition of JAK2 (unknown origin) expressed in BaF3 cells assessed as inhibition of cell proliferation after 72 hrs by CelltiterGlo assay; assay type: cell-based
[3] = biological target: Receptor-type tyrosine-protein kinase FLT3 (Homo sapiens) (UniProt P36888); conditions: MOLM-13, 0.03 to 3 uM
MV4-11 [4] = experiment: Induction of apoptosis in human MV4-11 cells assessed as cleaved caspase-3 level at 0.03 to 1 uM after 48 hrs by immunoblot analysis; assay type: functional, cell-based
[5] = Antiproliferative activity against human MOLM14 cells after 72 hrs by CelltiterGlo assay; assay type: functional; conditions: MOLM-14, 72 h
[6] = biological target: Tyrosine-protein kinase Lck (Homo sapiens) (UniProt P06239); experiment: Inhibition of LCK (unknown origin) expressed in BaF3 cells assessed as inhibition of cell proliferation after 72 hrs by CelltiterGlo assay; assay type: cell-based
[7] = biological target: Receptor-type tyrosine-protein kinase FLT3 (Homo sapiens) (UniProt P36888); conditions: MV4-11, 0.03 to 3 uM
[8] = Cell cycle arrest in human MOLM14 cells assessed as accumulation at G0/G1 phase at 0.03 to 1 uM after 24 hrs by flow cytometry; assay type: functional, cell-based; conditions: MOLM-14
[9] = Cell cycle arrest in human MOLM13 cells assessed as accumulation at G0/G1 phase at 0.03 to 1 uM after 12 hrs by flow cytometry; assay type: functional, cell-based; conditions: MOLM-13
[10] = biological target: Tyrosine-protein kinase Blk (Homo sapiens) (UniProt P51451); experiment: Inhibition of BLK (unknown origin) assessed as remaining activity at 1 uM relative to control
Method in brief: (§1)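 KinomeScan competitive binding panel of 468 kinases. Compound tested at a single 1 µM concentration. Read-out is percent of kinase activity remaining relative to a DMSO control.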

[11] = biological target: Receptor-type tyrosine-protein kinase FLT3 (Homo sapiens) (UniProt P36888); conditions: MOLM-14, 0.03 to 3 uM
[12] = biological target: Dual specificity mitogen-activated protein kinase kinase 5 (Homo sapiens) (UniProt Q13163); experiment: Inhibition of MEK5 (unknown origin) assessed as remaining activity at 1 uM relative to control
Method in brief: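 KinomeScan competition binding panel of 468 kinases, with the compound tested at 1 µM. Each kinase's result is reported as percent activity remaining relative to a DMSO control.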

[13] = system: Receptor-type tyrosine-protein kinase FLT3 (Homo sapiens), P36888 [UNDEFINED MUTATION]; conditions: BaF3
[14] = biological target: Receptor-type tyrosine-protein kinase FLT3 (Homo sapiens) (UniProt P36888); conditions: MV4-11, 0.03 to 3 uM; remark: listed apart in the source
[15] = Cmax in Sprague-Dawley rat at 10 mg/kg, po; assay type: ADME, organism-based; parameters: dose 10 mg/kg, route oral; conditions: in vivo
[16] = biological target: Receptor-type tyrosine-protein kinase FLT3 (Homo sapiens) (UniProt P36888); conditions: BaF3
[17] = biological target: Tyrosine-protein kinase JAK1 (Homo sapiens) (UniProt P23458); experiment: Inhibition of JAK1 (unknown origin) expressed in BaF3 cells assessed as inhibition of cell proliferation after 72 hrs by CelltiterGlo assay; assay type: cell-based
MV4-11 [18] = experiment: Induction of apoptosis in human MV4-11 cells assessed as cleaved PARP level at 0.03 to 1 uM after 48 hrs by immunoblot analysis; assay type: functional, cell-based
[19] = Antiproliferative activity against human JVM2 cells after 72 hrs by CelltiterGlo assay; assay type: functional; conditions: JVM-2, 72 h
[20] = Tmax in Sprague-Dawley rat at 1 mg/kg, iv; assay type: ADME, organism-based; conditions: in vivo
[21] = biological target: Receptor-type tyrosine-protein kinase FLT3 (Homo sapiens) (UniProt P36888); conditions: MOLM-14, 0.03 to 3 uM; remark: listed apart in the source
[22] = Antiproliferative activity against human U2932 cells after 72 hrs by CelltiterGlo assay; assay type: functional; conditions: U2932, 72 h
[23] = Oral bioavailability in Sprague-Dawley rat at 10 mg/kg; assay type: ADME, organism-based; conditions: in vivo
[24] = biological target: Proto-oncogene tyrosine-protein kinase receptor Ret (Homo sapiens) (UniProt P07949); experiment: Inhibition of RET (unknown origin) expressed in BaF3 cells assessed as inhibition of cell proliferation after 72 hrs by CelltiterGlo assay; assay type: cell-based
[25] = biological target: Receptor-type tyrosine-protein kinase FLT3 (Homo sapiens) (UniProt P36888); conditions: MV4-11, 0.03 to 3 uM; remark: listed apart in the source
MV4-11 [26] = experiment: Antitumor activity against human MV4-11 cells xenografted in nu/nu mouse assessed as tumor weight at 50 mg/kg/day administered via oral gavage measured after 22 days of treatment (reference value: 2.5 g); assay type: functional
MOLM-13 [27] = experiment: Induction of apoptosis in human MOLM13 cells assessed as cleaved caspase-3 level at 0.03 to 1 uM after 12 hrs by immunoblot analysis; assay type: functional, cell-based
[28] = biological target: Receptor-type tyrosine-protein kinase FLT3 (Homo sapiens) (UniProt P36888); conditions: MOLM-13, 0.03 to 3 uM; remark: listed apart in the source
MV4-11 [29] = experiment: Cell cycle arrest in human MV4-11 cells assessed as accumulation at G0/G1 phase at 0.03 to 1 uM after 24 hrs by flow cytometry; assay type: functional, cell-based
[30] = biological target: Tyrosine-protein kinase HCK (Homo sapiens) (UniProt P08631); experiment: Inhibition of HCK (unknown origin) expressed in BaF3 cells assessed as inhibition of cell proliferation after 72 hrs by CelltiterGlo assay; assay type: cell-based
[31] = biological target: Platelet-derived growth factor receptor beta (Homo sapiens) (UniProt P09619); experiment: Inhibition of PDGFRB (unknown origin) assessed as remaining activity at 1 uM relative to control
MV4-11 [32] = experiment: Antitumor activity against human MV4-11 cells xenografted in nu/nu mouse assessed as tumor weight at 12.5 mg/kg/day administered via oral gavage measured after 22 days of treatment (reference value: 2.5 g); assay type: functional
MOLM-13 [33] = experiment: Induction of apoptosis in human MOLM13 cells assessed as cleaved PARP level at 0.03 to 1 uM after 12 hrs by immunoblot analysis; assay type: functional, cell-based
[34] = biological target: Cytoplasmic tyrosine-protein kinase BMX (Homo sapiens) (UniProt P51813); experiment: Inhibition of BMX (unknown origin) expressed in BaF3 cells assessed as inhibition of cell proliferation after 72 hrs by CelltiterGlo assay; assay type: cell-based
[35] = Apparent volume of distribution in Sprague-Dawley rat at 1 mg/kg, iv; assay type: ADME, organism-based; conditions: in vivo, read-out: Vd(app)
[36] = biological target: Tyrosine-protein kinase HCK (Homo sapiens) (UniProt P08631); experiment: Inhibition of HCK (unknown origin) assessed as remaining activity at 1 uM relative to control; method in brief: as §1
[37] = AUC(0 to t) in Sprague-Dawley rat at 10 mg/kg, po; assay type: ADME, organism-based; conditions: in vivo
[38] = biological target: Tyrosine-protein kinase Blk (Homo sapiens) (UniProt P51451); experiment: Inhibition of BLK (unknown origin) expressed in BaF3 cells assessed as inhibition of cell proliferation after 72 hrs by CelltiterGlo assay; assay type: cell-based

Chain of Receptor-type tyrosine-protein kinase FLT3 (Homo sapiens) (P36888 whole entry): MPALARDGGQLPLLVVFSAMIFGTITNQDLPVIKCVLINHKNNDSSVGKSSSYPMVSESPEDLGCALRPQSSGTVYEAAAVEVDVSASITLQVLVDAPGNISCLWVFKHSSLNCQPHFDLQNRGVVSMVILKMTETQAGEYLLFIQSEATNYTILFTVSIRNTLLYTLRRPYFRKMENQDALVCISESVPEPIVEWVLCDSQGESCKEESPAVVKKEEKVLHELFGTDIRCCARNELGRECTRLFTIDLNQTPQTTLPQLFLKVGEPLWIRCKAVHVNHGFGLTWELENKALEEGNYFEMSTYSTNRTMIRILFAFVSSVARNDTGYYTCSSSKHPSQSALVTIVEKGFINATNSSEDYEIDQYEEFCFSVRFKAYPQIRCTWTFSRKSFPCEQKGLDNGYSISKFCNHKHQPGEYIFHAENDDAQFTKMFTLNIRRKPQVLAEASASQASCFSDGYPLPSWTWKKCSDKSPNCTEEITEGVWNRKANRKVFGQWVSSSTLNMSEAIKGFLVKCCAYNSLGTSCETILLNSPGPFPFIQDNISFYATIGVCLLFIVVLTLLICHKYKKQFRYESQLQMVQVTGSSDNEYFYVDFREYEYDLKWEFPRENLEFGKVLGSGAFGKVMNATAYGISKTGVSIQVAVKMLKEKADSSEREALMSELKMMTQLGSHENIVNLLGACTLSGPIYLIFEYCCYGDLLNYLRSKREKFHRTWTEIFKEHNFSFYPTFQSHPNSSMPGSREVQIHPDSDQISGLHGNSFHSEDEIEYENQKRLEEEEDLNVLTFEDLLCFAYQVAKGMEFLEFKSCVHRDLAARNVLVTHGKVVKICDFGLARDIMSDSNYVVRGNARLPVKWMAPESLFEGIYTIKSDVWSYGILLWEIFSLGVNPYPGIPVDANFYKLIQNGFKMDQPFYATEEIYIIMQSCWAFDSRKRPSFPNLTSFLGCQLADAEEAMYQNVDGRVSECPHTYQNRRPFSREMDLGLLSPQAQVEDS
Chain of Tyrosine-protein kinase Blk (Homo sapiens) (P51451 2-505 limits assumed): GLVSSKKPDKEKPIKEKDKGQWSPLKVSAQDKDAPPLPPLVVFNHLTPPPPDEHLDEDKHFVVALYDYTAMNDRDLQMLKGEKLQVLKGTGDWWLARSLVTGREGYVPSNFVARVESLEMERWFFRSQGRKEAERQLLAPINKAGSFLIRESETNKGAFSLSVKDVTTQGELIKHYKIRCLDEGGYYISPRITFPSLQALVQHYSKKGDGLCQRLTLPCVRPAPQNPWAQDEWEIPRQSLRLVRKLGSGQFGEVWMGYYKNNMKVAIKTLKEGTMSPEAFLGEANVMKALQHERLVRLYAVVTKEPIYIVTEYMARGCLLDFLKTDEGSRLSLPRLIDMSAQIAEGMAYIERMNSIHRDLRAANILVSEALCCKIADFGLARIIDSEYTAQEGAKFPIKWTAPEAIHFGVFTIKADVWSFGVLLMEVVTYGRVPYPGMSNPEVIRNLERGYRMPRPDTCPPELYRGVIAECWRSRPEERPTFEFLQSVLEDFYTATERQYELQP
Chain of Tyrosine-protein kinase HCK (Homo sapiens) (P08631 2-526 limits assumed): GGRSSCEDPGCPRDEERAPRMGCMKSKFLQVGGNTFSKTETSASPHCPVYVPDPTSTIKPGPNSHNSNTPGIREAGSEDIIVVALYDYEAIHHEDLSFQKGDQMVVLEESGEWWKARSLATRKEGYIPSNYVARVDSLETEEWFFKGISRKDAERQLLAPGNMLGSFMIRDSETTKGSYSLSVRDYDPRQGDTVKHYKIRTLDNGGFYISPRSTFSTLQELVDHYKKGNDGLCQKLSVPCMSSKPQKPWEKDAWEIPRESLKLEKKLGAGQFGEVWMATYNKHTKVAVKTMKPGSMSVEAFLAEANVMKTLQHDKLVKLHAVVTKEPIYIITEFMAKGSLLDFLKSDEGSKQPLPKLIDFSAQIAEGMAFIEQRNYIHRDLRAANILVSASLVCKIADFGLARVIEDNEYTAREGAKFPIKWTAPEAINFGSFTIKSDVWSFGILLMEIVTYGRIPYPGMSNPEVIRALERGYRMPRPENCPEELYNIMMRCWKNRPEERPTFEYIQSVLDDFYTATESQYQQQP
Chain of Tyrosine-protein kinase JAK1 (Homo sapiens) (P23458 whole entry): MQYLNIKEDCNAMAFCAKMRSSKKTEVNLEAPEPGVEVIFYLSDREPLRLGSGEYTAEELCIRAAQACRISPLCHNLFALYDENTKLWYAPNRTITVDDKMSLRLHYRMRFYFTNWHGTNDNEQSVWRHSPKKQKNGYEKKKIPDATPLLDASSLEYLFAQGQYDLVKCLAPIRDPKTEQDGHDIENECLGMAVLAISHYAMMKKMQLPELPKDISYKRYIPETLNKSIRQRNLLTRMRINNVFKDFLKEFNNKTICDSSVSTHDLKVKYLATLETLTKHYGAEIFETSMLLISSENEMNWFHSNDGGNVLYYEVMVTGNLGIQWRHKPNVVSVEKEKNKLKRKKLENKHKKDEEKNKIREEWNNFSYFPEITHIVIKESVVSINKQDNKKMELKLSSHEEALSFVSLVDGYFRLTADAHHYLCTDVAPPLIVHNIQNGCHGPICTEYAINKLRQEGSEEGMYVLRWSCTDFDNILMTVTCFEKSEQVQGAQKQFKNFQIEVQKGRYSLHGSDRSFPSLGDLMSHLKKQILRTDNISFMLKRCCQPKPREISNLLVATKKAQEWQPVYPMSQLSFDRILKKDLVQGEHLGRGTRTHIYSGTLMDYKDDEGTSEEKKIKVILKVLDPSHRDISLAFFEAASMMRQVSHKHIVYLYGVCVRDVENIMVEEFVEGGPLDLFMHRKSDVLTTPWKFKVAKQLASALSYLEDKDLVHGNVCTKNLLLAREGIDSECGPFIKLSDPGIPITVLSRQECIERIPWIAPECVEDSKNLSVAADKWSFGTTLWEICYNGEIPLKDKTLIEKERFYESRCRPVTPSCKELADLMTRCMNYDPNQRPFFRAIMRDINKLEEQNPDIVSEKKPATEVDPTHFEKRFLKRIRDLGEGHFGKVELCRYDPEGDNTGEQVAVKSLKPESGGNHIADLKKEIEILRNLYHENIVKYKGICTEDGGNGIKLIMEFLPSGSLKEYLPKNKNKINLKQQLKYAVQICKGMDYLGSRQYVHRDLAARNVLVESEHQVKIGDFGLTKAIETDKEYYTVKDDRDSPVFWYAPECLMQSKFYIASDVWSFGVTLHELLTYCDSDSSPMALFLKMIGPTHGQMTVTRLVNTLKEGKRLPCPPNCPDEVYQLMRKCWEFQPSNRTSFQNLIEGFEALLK
Chain of Platelet-derived growth factor receptor beta (Homo sapiens) (P09619 whole entry): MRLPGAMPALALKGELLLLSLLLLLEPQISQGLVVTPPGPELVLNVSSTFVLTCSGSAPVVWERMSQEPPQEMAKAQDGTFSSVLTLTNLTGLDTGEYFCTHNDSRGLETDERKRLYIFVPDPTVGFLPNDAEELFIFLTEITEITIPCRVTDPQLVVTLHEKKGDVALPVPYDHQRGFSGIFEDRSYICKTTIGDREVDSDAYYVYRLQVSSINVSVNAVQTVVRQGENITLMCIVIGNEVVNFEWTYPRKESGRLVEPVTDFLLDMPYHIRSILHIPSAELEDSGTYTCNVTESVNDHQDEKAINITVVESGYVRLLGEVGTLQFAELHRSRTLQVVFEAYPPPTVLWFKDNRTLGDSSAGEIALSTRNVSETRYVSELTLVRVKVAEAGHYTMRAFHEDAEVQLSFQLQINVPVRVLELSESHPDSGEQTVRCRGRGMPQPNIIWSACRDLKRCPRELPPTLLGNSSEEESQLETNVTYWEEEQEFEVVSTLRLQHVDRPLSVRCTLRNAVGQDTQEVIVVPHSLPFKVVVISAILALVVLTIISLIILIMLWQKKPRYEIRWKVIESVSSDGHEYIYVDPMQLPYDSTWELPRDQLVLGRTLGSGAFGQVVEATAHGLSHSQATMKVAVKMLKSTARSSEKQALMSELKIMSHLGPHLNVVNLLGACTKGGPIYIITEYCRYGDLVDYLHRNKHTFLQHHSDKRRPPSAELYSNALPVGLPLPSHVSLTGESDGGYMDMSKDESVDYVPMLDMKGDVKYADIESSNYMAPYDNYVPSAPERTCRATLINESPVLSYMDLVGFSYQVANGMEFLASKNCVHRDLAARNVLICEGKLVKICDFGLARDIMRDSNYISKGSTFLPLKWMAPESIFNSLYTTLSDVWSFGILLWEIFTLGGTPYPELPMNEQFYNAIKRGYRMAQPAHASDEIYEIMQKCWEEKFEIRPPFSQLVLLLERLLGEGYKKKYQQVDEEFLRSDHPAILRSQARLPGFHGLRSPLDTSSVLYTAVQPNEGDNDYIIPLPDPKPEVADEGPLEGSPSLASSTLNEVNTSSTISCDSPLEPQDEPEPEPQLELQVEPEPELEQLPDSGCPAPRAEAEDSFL
Chain of Dual specificity mitogen-activated protein kinase kinase 5 (Homo sapiens) (Q13163 whole entry): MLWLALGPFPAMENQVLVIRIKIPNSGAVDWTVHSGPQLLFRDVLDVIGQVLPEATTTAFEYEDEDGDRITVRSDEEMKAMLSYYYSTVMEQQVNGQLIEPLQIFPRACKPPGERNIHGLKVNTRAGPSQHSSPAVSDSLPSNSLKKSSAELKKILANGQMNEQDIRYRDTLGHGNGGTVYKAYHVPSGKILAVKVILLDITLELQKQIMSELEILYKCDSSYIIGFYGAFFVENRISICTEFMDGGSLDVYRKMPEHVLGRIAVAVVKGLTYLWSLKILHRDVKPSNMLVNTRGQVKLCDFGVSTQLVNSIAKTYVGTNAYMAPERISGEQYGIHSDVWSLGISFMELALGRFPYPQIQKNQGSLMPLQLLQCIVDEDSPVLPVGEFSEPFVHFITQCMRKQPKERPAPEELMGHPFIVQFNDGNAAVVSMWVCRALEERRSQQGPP
Chain of Receptor-type tyrosine-protein kinase FLT3 (Homo sapiens), P36888 [UNDEFINED MUTATION] (P36888 whole entry, looked up, change not shown): as the sequence (P36888 whole entry) above

CN(C)CC(=O)N1CCC[C@@H](n2nc(-c3ccc(Oc4ccccc4)cc3)c3c(N)ncnc32)C1
GI50 [1]: 2200 nM
GI50 [2]: 300 nM
inhibition [3]: Active
Activity (MV4-11 [4]): Active
GI50 [5]: 42 nM
GI50 [6]: 310 nM
inhibition [7]: Active
Activity [8]: Active
Activity [9]: Active
Activity [10]: 0.1%
inhibition [11]: Active
Activity [12]: 0.45%
GI50 [13]: 220 nM
inhibition [14]: Active
Cmax [15]: 458 ng/mL
GI50 [16]: 16 nM
GI50 [17]: 3800 nM
Activity (MV4-11 [18]): Active
GI50 [19]: 2600 nM
Tmax [20]: 1.2 min
inhibition [21]: Active
GI50 [22]: 1600 nM
bioavailability [23]: 30.4%
GI50 [24]: 650 nM
inhibition [25]: Active
Activity (MV4-11 [26]): 0.3 g
Activity (MOLM-13 [27]): Active
inhibition [28]: Active
Activity (MV4-11 [29]): Active
GI50 [30]: 880 nM
Activity [31]: 0.35%
Activity (MV4-11 [32]): 1.54 g
Activity (MOLM-13 [33]): Active
GI50 [34]: 280 nM
Vd [35]: 3.23 L/kg
Activity [36]: 0.5%
AUC(0-t) [37]: 1830 ng·h/mL
GI50 [38]: 940 nM
